Results reported in article PMC5292677 (Leukemia, 2016).

Test system: patients with myelofibrosis
Test: Phase I safety: drug-related adverse events, DLTs, tolerability
Assay type: in vivo, human
Summary of the method: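 Design was 3+3 dose escalation of oral test compound QD (75–400 mg) or BID (100–400 mg) in 28-day cycles. AEs were graded by CTCAE v4.0 with causality, alongside labs, ECGs, vital signs and physical exams. A DLT was grade 4 cytopenia, other grade 3/4 hematologic toxicity, or grade 3/4 non-hematologic toxicity, excluding manageable GI events. The population was all patients dosed ≥1 time.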

[1] = baseline platelet count <100 × 10^9/l
[2] = baseline platelet count <100 × 10^9/l (n=16)
[3] = baseline platelet count ⩾100 × 10^9/l
[4] = baseline platelet count ⩾100 × 10^9/l (n=32)

C[C@H](Nc1cc(-c2cnn(C)c2)cc(Nc2cnccn2)n1)c1ccc(F)cc1 [NS-018]
Cases of anemia (grade 2) (300 mg QD): 1 case
Rate of discontinuations owing to AEs (300 mg QD): 13%
Drug-related anemia, Grade 1/2 (300 mg QD (n=16)): 1 (6) n (%)
Drug-related anemia, all grades (300 mg QD (n=16)): 1 (6) n (%)
Drug-related diarrhea, all grade (300 mg QD (n=16)): 2 (13) n (%)
Drug-related diarrhea, grade 3 or 4 (300 mg QD (n=16)): 0 n (%)
Drug-related dizziness, all grade (300 mg QD (n=16)): 3 (19) n (%)
Drug-related dizziness, grade 3 or 4 (300 mg QD (n=16)): 1 (6) n (%)
Drug-related esophageal reflux, all grade (300 mg QD (n=16)): 1 (6) n (%)
Drug-related esophageal reflux, grade 3 or 4 (300 mg QD (n=16)): 0 n (%)
Drug-related headache, all grade (300 mg QD (n=16)): 2 (13) n (%)
Drug-related headache, grade 3 or 4 (300 mg QD (n=16)): 0 n (%)
Drug-related nausea, all grade (300 mg QD (n=16)): 0 n (%)
Drug-related paresthesia, all grade (300 mg QD (n=16)): 1 (6) n (%)
Drug-related paresthesia, grade 3 or 4 (300 mg QD (n=16)): 0 n (%)
Drug-related thrombocytopenia, Grade 1/2 (300 mg QD (n=16)): 0 n (%)
Drug-related thrombocytopenia, Grade 3 (300 mg QD (n=16)): 2 (13) n (%)
Drug-related thrombocytopenia, Grade 4 (300 mg QD (n=16)): 1 (6) n (%)
Drug-related thrombocytopenia, all grades (300 mg QD (n=16)): 3 (19) n (%)
Drug-related vomiting, all grade (300 mg QD (n=16)): 1 (6) n (%)
Drug-related vomiting, grade 3 or 4 (300 mg QD (n=16)): 0 n (%)
Drug-related weight increased, all grade (300 mg QD (n=16)): 0 n (%)
Drug-related grade 3 dyspnea (300 mg QD cohort): 6%
Patients who discontinued owing to AEs (beyond DLT) (400 mg BID): 2 patients
Drug-related anemia, Grade 1/2 (400 mg BID (n=8)): 1 (13) n (%)
Drug-related anemia, Grade 3 (400 mg BID (n=8)): 1 (13) n (%)
Drug-related anemia, Grade 4 (400 mg BID (n=8)): 0 n (%)
Drug-related anemia, all grades (400 mg BID (n=8)): 2 (25) n (%)
Drug-related diarrhea, all grade (400 mg BID (n=8)): 1 (13) n (%)
Drug-related diarrhea, grade 3 or 4 (400 mg BID (n=8)): 0 n (%)
Drug-related dizziness, all grade (400 mg BID (n=8)): 2 (25) n (%)
Drug-related dizziness, grade 3 or 4 (400 mg BID (n=8)): 1 (13) n (%)
Drug-related esophageal reflux, all grade (400 mg BID (n=8)): 0 n (%)
Drug-related headache, all grade (400 mg BID (n=8)): 1 (13) n (%)
Drug-related headache, grade 3 or 4 (400 mg BID (n=8)): 0 n (%)
Drug-related nausea, all grade (400 mg BID (n=8)): 0 n (%)
Drug-related paresthesia, all grade (400 mg BID (n=8)): 0 n (%)
Drug-related thrombocytopenia, Grade 1/2 (400 mg BID (n=8)): 0 n (%)
Drug-related thrombocytopenia, Grade 3 (400 mg BID (n=8)): 1 (13) n (%)
Drug-related thrombocytopenia, Grade 4 (400 mg BID (n=8)): 0 n (%)
Drug-related thrombocytopenia, all grades (400 mg BID (n=8)): 1 (13) n (%)
Drug-related vomiting, all grade (400 mg BID (n=8)): 0 n (%)
Drug-related weight increased, all grade (400 mg BID (n=8)): 0 n (%)
DLT: grade 3 dizziness (400 mg BID cohort): 1 patient
Tolerability as judged by the Safety Review Committee (400 mg BID/QD, based on proportion of drug-related neurological AEs): intolerable
Drug-related anemia, Grade 1/2 (400 mg QD (n=4)): 1 (25) n (%)
Drug-related anemia, all grades (400 mg QD (n=4)): 1 (25) n (%)
Drug-related diarrhea, all grade (400 mg QD (n=4)): 1 (25) n (%)
Drug-related diarrhea, grade 3 or 4 (400 mg QD (n=4)): 0 n (%)
Drug-related dizziness, all grade (400 mg QD (n=4)): 1 (25) n (%)
Drug-related dizziness, grade 3 or 4 (400 mg QD (n=4)): 0 n (%)
Drug-related esophageal reflux, all grade (400 mg QD (n=4)): 0 n (%)
Drug-related headache, all grade (400 mg QD (n=4)): 0 n (%)
Drug-related nausea, all grade (400 mg QD (n=4)): 1 (25) n (%)
Drug-related nausea, grade 3 or 4 (400 mg QD (n=4)): 0 n (%)
Drug-related paresthesia, all grade (400 mg QD (n=4)): 1 (25) n (%)
Drug-related paresthesia, grade 3 or 4 (400 mg QD (n=4)): 0 n (%)
Drug-related thrombocytopenia, all grades (400 mg QD (n=4)): 0 n (%)
Drug-related vomiting, all grade (400 mg QD (n=4)): 0 n (%)
Drug-related weight increased, all grade (400 mg QD (n=4)): 1 (25) n (%)
Drug-related weight increased, grade 3 or 4 (400 mg QD (n=4)): 0 n (%)
Recommended phase II dose (RP2D) (QD, oral): 300 mg
Additional patients (beyond DLT) who discontinued owing to AEs (all cohorts): 7 patients
Dose reduction owing to dizziness (all cohorts): 4 n
Patients with dose reductions owing to AEs (all cohorts): 11 patients
Patients with dose-limiting toxicities (DLTs) (all cohorts (n=48)): 2 patients
Treatment discontinuation because of AEs (all cohorts (n=48), data cutoff 21 July 2015): 8 n
Drug-related anemia, Grade 1/2 (all dose cohorts (n=48)): 4 (8) n (%)
Drug-related anemia, Grade 3 (all dose cohorts (n=48)): 3 (6) n (%)
Drug-related anemia, Grade 4 (all dose cohorts (n=48)): 0 n (%)
Drug-related anemia, all grades (all dose cohorts (n=48)): 7 (15) n (%)
Drug-related diarrhea, all grade (all dose cohorts (n=48)): 7 (15) n (%)
Drug-related diarrhea, grade 3 or 4 (all dose cohorts (n=48)): 0 n (%)
Drug-related dizziness, all grade (all dose cohorts (n=48)): 11 (23) n (%)
Drug-related dizziness, grade 3 or 4 (all dose cohorts (n=48)): 3 (6) n (%)
Drug-related esophageal reflux, all grade (all dose cohorts (n=48)): 3 (6) n (%)
Drug-related esophageal reflux, grade 3 or 4 (all dose cohorts (n=48)): 0 n (%)
Drug-related headache, all grade (all dose cohorts (n=48)): 3 (6) n (%)
Drug-related headache, grade 3 or 4 (all dose cohorts (n=48)): 0 n (%)
Drug-related nausea, all grade (all dose cohorts (n=48)): 9 (19) n (%)
Drug-related nausea, grade 3 or 4 (all dose cohorts (n=48)): 1 (2) n (%)
Drug-related paresthesia, all grade (all dose cohorts (n=48)): 4 (8) n (%)
Drug-related paresthesia, grade 3 or 4 (all dose cohorts (n=48)): 1 (2) n (%)
Drug-related thrombocytopenia, Grade 1/2 (all dose cohorts (n=48)): 5 (10) n (%)
Drug-related thrombocytopenia, Grade 3 (all dose cohorts (n=48)): 5 (10) n (%)
Drug-related thrombocytopenia, Grade 4 (all dose cohorts (n=48)): 3 (6) n (%)
Drug-related thrombocytopenia, all grades (all dose cohorts (n=48)): 13 (27) n (%)
Drug-related vomiting, all grade (all dose cohorts (n=48)): 3 (6) n (%)
Drug-related vomiting, grade 3 or 4 (all dose cohorts (n=48)): 0 n (%)
Drug-related weight increased, all grade (all dose cohorts (n=48)): 4 (8) n (%)
Drug-related weight increased, grade 3 or 4 (all dose cohorts (n=48)): 0 n (%)
Drug-related anemia, all grades (all patients (n=48)): 15%
Drug-related anemia, grade 3/4 (all patients (n=48)): 6%
Drug-related dizziness (all patients (n=48)): 23%
Drug-related nausea (all patients (n=48)): 19%
Drug-related thrombocytopenia, all grades (all patients (n=48)): 27%
Drug-related thrombocytopenia, grade 3/4 (all patients (n=48)): 17%
Drug-related thrombocytopenia, all grades [1]: 44%
Drug-related thrombocytopenia, grade 3/4 [1]: 38%
Drug-related thrombocytopenia, Grade 1/2 [2]: 1 (6) n (%)
Drug-related thrombocytopenia, Grade 3 [2]: 3 (19) n (%)
Drug-related thrombocytopenia, Grade 4 [2]: 3 (19) n (%)
Drug-related thrombocytopenia, all grades [2]: 7 (44) n (%)
Drug-related thrombocytopenia, all grades [3]: 19%
Drug-related thrombocytopenia, grade 3/4 [3]: 6%
Drug-related thrombocytopenia, Grade 1/2 [4]: 4 (13) n (%)
Drug-related thrombocytopenia, Grade 3 [4]: 2 (6) n (%)
Drug-related thrombocytopenia, Grade 4 [4]: 0 n (%)
Drug-related thrombocytopenia, all grades [4]: 6 (19) n (%)
Grade 4 neurologic events (during the study): No grade 4 neurologic events
